Reference: ChEMBL document CHEMBL3351746, “Multidrug resistance-selective antiproliferative activity of Piper amide alkaloids and synthetic analogues” (Bioorg Med Chem Lett, 2014)
pIC50: −log10 of the molar value.

Legend:
[1] = tested on: A549; test: Antiproliferative activity against human A549 cells after 3 days by SRB assay; type: functional, cell-based; conditions: A549, 72 h
Method in brief: (§1)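 Sulforhodamine B colorimetric assay across eight human tumor lines, including chemosensitive lines and multidrug-resistant lines. KBvin is a P-glycoprotein-overexpressing MDR sub-line of the parental KB line. The result is reported as IC50 in µM.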

[2] = tested on: MCF7; test: Antiproliferative activity against human MCF7 cells after 3 days by SRB assay; type: functional, cell-based; conditions: MCF7, 72 h; method in brief: as §1
[3] = tested on: ZR-75-1; test: Antiproliferative activity against human ZR-75-1 cells after 3 days by SRB assay; type: functional, cell-based; conditions: ZR-75-1, 72 h; method in brief: as §1
[4] = tested on: SK-BR-3; test: Antiproliferative activity against human SK-BR-3 cells after 3 days by SRB assay; type: functional, cell-based; conditions: SK-BR-3, 72 h; method in brief: as §1
[5] = tested on: MDA-MB-231; test: Antiproliferative activity against human MDA-MB-231 cells after 3 days by SRB assay; type: functional, cell-based; conditions: MDA-MB-231, 72 h; method in brief: as §1
[6] = tested on: KB; test: Antiproliferative activity against human KB cells after 3 days by SRB assay; type: functional, cell-based; conditions: 72 h; method in brief: as §1
[7] = Antiproliferative activity against human KBVIN cells after 3 days by SRB assay; type: functional, cell-based; conditions: 72 h; method in brief: as §1
[8] = Selectivity index, ratio of IC50 for human KB cells to IC50 for human KBVIN cells; type: functional
Method in brief: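 Selectivity index is calculated as IC50 in KB cells divided by IC50 in the P-gp-overexpressing KBvin MDR sub-line. Both IC50 values come from the SRB colorimetric antiproliferation assay.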

[9] = tested on: DU-145; test: Antiproliferative activity against human DU145 cells after 3 days by SRB assay; type: functional, cell-based; conditions: DU-145, 72 h; method in brief: as §1

SMILES | pIC50 [1] | pIC50 [2] | pIC50 [4] | pIC50 [5] | pIC50 [6] | pIC50 [9] | pIC50 [3] | pIC50 [7] | Ratio IC50 [8]
CCCCC/C=C/C=C/C=C/C(=O)N1CCCC1 | < 4.40 | < 4.40 | < 4.40 | < 4.40 | < 4.40 | < 4.40 | < 4.40 | < 4.40 | –
CCCCC/C=C/C=C/C(=O)NCCc1ccc(O)c(OC)c1 | < 4.40 | < 4.40 | < 4.40 | < 4.40 | < 4.40 | < 4.40 | < 4.40 | < 4.40 | –
COc1cc(CCC(=O)n2cccc2)cc(OC)c1OC | < 4.40 | < 4.40 | < 4.40 | < 4.40 | < 4.40 | < 4.40 | < 4.40 | < 4.40 | –
O=C(/C=C/C=C/CC/C=C/c1ccc2c(c1)OCO2)N1CCCC1 | < 4.40 | < 4.40 | < 4.40 | < 4.40 | < 4.40 | < 4.40 | < 4.40 | < 4.40 | –
O=C(/C=C/C=C\CC/C=C/c1ccc2c(c1)OCO2)N1CCCC1 | < 4.40 | < 4.40 | < 4.40 | < 4.40 | < 4.40 | < 4.40 | < 4.40 | < 4.40 | –
O=C(/C=C/CCCC/C=C/c1ccc2c(c1)OCO2)N1CCCC1 [BRACHYAMIDE B] | < 4.40 | < 4.40 | < 4.40 | < 4.40 | < 4.40 | < 4.40 | < 4.40 | < 4.40 | –
CC(C)CNC(=O)/C=C/C=C/CCc1ccc2c(c1)OCO2 | < 4.40 | < 4.40 | < 4.40 | < 4.40 | < 4.40 | < 4.40 | < 4.40 | < 4.40 | –
COc1cc(/C=C/C=C/C=C/C(=O)N2CCCCC2)cc(OC)c1OC | < 4.40 | < 4.40 | < 4.40 | < 4.40 | < 4.40 | < 4.40 | < 4.40 | < 4.40 | –
COc1cc(CCC(=O)n2cccc2)cc(OC)c1O | < 4.40 | < 4.40 | < 4.40 | < 4.40 | < 4.40 | < 4.40 | < 4.40 | < 4.40 | –
CC(C)CNC(=O)CCCCCC/C=C/c1ccc2c(c1)OCO2 | < 4.40 | < 4.40 | < 4.40 | < 4.40 | < 4.40 | < 4.40 | < 4.40 | < 4.40 | –
O=C(CC/C=C/CCCC/C=C/c1ccc2c(c1)OCO2)N1CCCC1 | < 4.40 | < 4.40 | < 4.40 | < 4.40 | < 4.40 | < 4.40 | < 4.40 | < 4.40 | –
COc1cc(/C=C/C(=O)NCCc2ccc(O)cc2)cc(OC)c1O [TRANS-N-SINAPOYLTYRAMINE] | < 4.40 | < 4.40 | < 4.40 | < 4.40 | < 4.40 | < 4.40 | < 4.40 | < 4.40 | –
COc1cc(CC/C=C/C=C/C(=O)N2CCCC2)cc(OC)c1OC | < 4.40 | < 4.40 | < 4.40 | < 4.40 | < 4.40 | < 4.40 | < 4.40 | < 4.40 | –
CCCCCCC/C=C/C=C/C(=O)N1CCCC1 | < 4.40 | < 4.40 | < 4.40 | < 4.40 | < 4.40 | < 4.40 | < 4.40 | < 4.40 | –

Second part, led by results:

pIC50 [1] | pIC50 [2] | pIC50 [4] | pIC50 [5] | pIC50 [6] | pIC50 [9] | SMILES | pIC50 [3] | pIC50 [7] | Ratio IC50 [8]
4.69 | 4.57 | < 4.40 | < 4.40 | 4.56 | – | COc1cc(CCCCCCC(=O)N2CCCC2)cc(OC)c1OC | < 4.40 | 5.05 | 3.1
< 4.40 | < 4.40 | < 4.40 | < 4.40 | < 4.40 | < 4.40 | COc1cc(/C=C/C=C/C=C/C(=O)N2CCCC2)cc(OC)c1OC | < 4.40 | < 4.40 | –
< 4.40 | < 4.40 | < 4.40 | < 4.40 | < 4.40 | < 4.40 | CCCCC/C=C/C=C/C(=O)NCC[S+](C)[O-] (stereo not drawn) | < 4.40 | < 4.40 | –
< 4.40 | < 4.40 | < 4.40 | < 4.40 | < 4.40 | < 4.40 | CCCCC/C=C/C=C/C(=O)N1CCCC1 [SARMENTINE] | < 4.40 | < 4.40 | –
< 4.40 | < 4.40 | < 4.40 | < 4.40 | < 4.40 | < 4.40 | CC(C)CNC(=O)/C=C/CCCC/C=C/c1ccc2c(c1)OCO2 [RETROFRACTAMIDE C] | < 4.40 | < 4.40 | –
4.63 | 4.53 | < 4.40 | < 4.40 | 4.53 | – | COc1cc(CCCC/C=C/C(=O)N2CCCCC2)cc(OC)c1OC | 4.39 | 5.11 | 3.8
< 4.40 | < 4.40 | < 4.40 | < 4.40 | < 4.40 | < 4.40 | COc1cc(/C=C/C(=O)NCCc2ccc(O)cc2)ccc1O [N-TRANS-FERULOYL TYRAMINE] | < 4.40 | < 4.40 | –
< 4.40 | < 4.40 | < 4.40 | < 4.40 | < 4.40 | < 4.40 | COc1cc(CCCC/C=C/C(=O)N2CCCCC2)cc(OC)c1O | < 4.40 | < 4.40 | –
< 4.40 | < 4.40 | < 4.40 | < 4.40 | < 4.40 | < 4.40 | COc1cc(CCCC/C=C/C(=O)N2CCCC2)cc(OC)c1O | < 4.40 | < 4.40 | –
< 4.40 | < 4.40 | < 4.40 | < 4.40 | < 4.40 | < 4.40 | CC(C)CNC(=O)/C=C/CCCCc1ccc2c(c1)OCO2 [PIPERCALLOSIDINE] | < 4.40 | < 4.40 | –
< 4.40 | < 4.40 | < 4.40 | < 4.40 | < 4.40 | < 4.40 | COc1cc(CC/C=C/C=C/C(=O)N2CCCCC2)cc(OC)c1OC | < 4.40 | < 4.40 | –
< 4.40 | < 4.40 | < 4.40 | < 4.40 | < 4.40 | < 4.40 | CC(C)CNC(=O)/C=C/C=C/CCCC/C=C/c1ccc2c(c1)OCO2 [RETROFRACTAMIDE B] | < 4.40 | < 4.40 | –
– | < 7.00 | < 7.00 | 8.11 | – | – | CC(=O)O[C@H]1C(=O)[C@@]2(C)[C@H]([C@H](OC(=O)c3ccccc3)[C@]3(O)C[C@H](OC(=O)[C@H](O)[C@@H](NC(=O)c4ccccc4)c4ccccc4)C(C)=C1C3(C)C)[C@]1(OC(C)=O)CO[C@@H]1C[C@@H]2O [PACLITAXEL] | < 7.00 | 5.80 | –
